Assay results of several laboratories.
Converted amounts (≈) assume the structure as drawn.
Observed: microbial growth

| SMILES | organism | technique | strain | tested at | time | measurement | value |
| --- | --- | --- | --- | --- | --- | --- | --- |
| CC1(C)S[C@@H]2[C@H](NC(=O)[C@H](N)c3ccccc3)C(=O)N2[C@H]1C(=O)O | Salmonella enterica | broth dilution | ATCC14028 |  | 12 h | MIC | 0.25 µg/mL (≈ 0.715 µM) |
| COc1ccc(C=NNC(=O)CSc2nc3c(C)cccc3c(=O)n2-c2ccccc2)cc1OS(C)(=O)=O | Bacillus cereus | well diffusion |  | 20 µg/mL |  | inhibition zone | 2 mm |
| N#CC(C#N)=C1SC(C(=O)c2ccc(Nc3cnccn3)cc2)=NN1c1ccc([N+](=O)[O-])cc1 | Salmonella enterica | broth dilution | ATCC13076 TYPHIMURIUM |  |  | MIC | 12.5 µg/mL (≈ 26.7 µM) |
| CNC(C)C1CCC(N)C(OC2C(N)CC(N)C(OC3OCC(C)(O)C(NC)C3O)C2O)O1 (centres unmarked) | Bacillus cereus | broth dilution |  |  |  | MIC | 2 µg/mL (≈ 4.19 µM) |
| COc1ccc(N2N=C(C(=O)c3ccc(Nc4cnccn4)cc3)SC2=C(C#N)C#N)cc1 | Salmonella enterica | broth dilution | ATCC13076 TYPHIMURIUM |  |  | MIC | 6.25 µg/mL (≈ 13.8 µM) |
| O=C1/C(=C/c2ccc3ccccc3c2O)NC(=S)N1c1ccccc1 | Bacillus cereus | broth dilution | ATCC14579 |  |  | MIC | 24 µg/mL (≈ 69.3 µM) |
| N#CC(C#N)=C1SC(C(=O)c2ccc(Nc3cnccn3)cc2)=NN1c1ccccc1 | Salmonella enterica | broth dilution | ATCC13076 TYPHIMURIUM |  |  | MIC | 100 µg/mL (≈ 236 µM) |
| CCCS(=O)(=O)Oc1ccc(C=NNC(=O)CSc2nc3c(C)cccc3c(=O)n2-c2ccccc2)cc1OC | Bacillus cereus | well diffusion |  | 20 µg/mL |  | inhibition zone | 3 mm |
| [H]/N=C(/N)N[C@H]1[C@H](O)[C@@H](O)[C@H](O[C@@H]2O[C@@H](C)[C@](O)(C=O)[C@H]2O[C@@H]2O[C@@H](CO)[C@H](O)[C@@H](O)[C@@H]2NC)[C@@H](N/C(N)=N\[H])[C@@H]1O | Bacillus cereus | broth dilution | ATCC14579 |  |  | MIC | 15 µg/mL (≈ 25.8 µM) |
| Nc1ccc(S(=O)(=O)Nc2ncccn2)cc1 | Salmonella enterica | broth dilution | TYPHIMURIUM |  |  | MIC | 94 µg/mL (≈ 376 µM) |
| O=c1oc2ccccc2c(Nc2ccccc2)c1I | Salmonella enterica | broth dilution | TYPHIMURIUM |  |  | MIC90 | 10 µg/mL (≈ 27.5 µM) |
